System: MS2 coat protein
Assay: apparent Kd, MS2 coat protein; higher = weaker binding; RNA-MaP array; FMN 200 µM where present
Summary of the method: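 Designs were transcribed by stalled E. coli RNA polymerase on Illumina sequencing-chip clusters. They were titrated with SNAP-549-labelled MS2 coat protein from 0.7 or 1.5 nM, doubling to 3 µM, in 100 mM Tris-HCl pH 7.5, 80 mM KCl, 4 mM MgCl2, BSA, DTT, yeast tRNA and Tween-20, without and then with constant ligand. The apparent Kd is the median of filtered per-cluster fits after normalisation of green signal to red-channel RNA signal and control-cluster median Fmax.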

[1] = designed as: OFF switch for flavin mononucleotide, no ligand
[2] = ligand present: flavin mononucleotide, designed as: OFF switch for flavin mononucleotide
[3] = designed as: ON switch for flavin mononucleotide, no ligand
[4] = ligand present: flavin mononucleotide, designed as: ON switch for flavin mononucleotide

GGAAAUCAUGUAGGAUAUGCAUGGCGACGCUACGCAGAAGGACAUGAGGAUCACCCAUGUUAUAGCGUCCGAGAAAGGAUGCAA
apparent Kd [1]: 34.5 nM
apparent Kd [2]: 53.4 nM

CGGUUCUGAGGAUAUCCACCCUCAUACAUGAGGAUCACCCAUGUUCACCCUUGGGUUCCCGGAGAAGGCAGUUUUC
apparent Kd [1]: 233 nM
apparent Kd [2]: 570 nM

GCACCUGCGUAGAAGGUACUAUAUAAUGCAGUGUAAGGAUAUACAUACAUGAGGAUCACCCAUGUAAAUGGAAUUUGCAGGUGC
apparent Kd [3]: 12.2 nM
apparent Kd [4]: 10.3 nM

UUGGACGUCGUAGGAUAUGUAGGAUAUCCCUACAUGAGGAUCACCCAUGUUGACAUGGAAGAAGGACAGAAGGACGAUGUCCAU
apparent Kd [3]: 105 nM
apparent Kd [4]: 11.8 nM

AAGAAACAUGAGGAUCACCCAUGUGAGGAUAUGUAAAAGAAAAGAAAAUAAAGAAGAAACAGAAGGCACAAAGG
apparent Kd [1]: 40.2 nM
apparent Kd [2]: 64.4 nM

UGAUCACAUGAGGAUCACCCAUGUCAGGAUAUCGUCACUGGAGCUUCGGCUCCAGUGACGAGAAGGGAUAUAAU
apparent Kd [1]: 91.5 nM
apparent Kd [2]: 197 nM

GGUACUCAAAGAGUACCAAUACGAACAUGAGGAUCACCCAUGUAGGAUAUGCUACUCAAAGAGUAGCAGAAGGACGUGUACCUU
apparent Kd [1]: 24.7 nM
apparent Kd [2]: 54 nM

AAAAAAAAAAGGCAGGAUAUCCAAAAAAAAACAUGAGGAUCACCCAUGUAAAAAAAAAAAAAAUGGGAGAAGGGCCAAAAAAAAAA
apparent Kd [3]: 39.2 nM
apparent Kd [4]: 14.3 nM

GUCAGCUCGUGAGGAUAUACAACACUGCUUCGGCAGUGUAUUAAGAUCACAUGAGGAUCACCCAUGUAGAAGGCACGAGCUGUU
apparent Kd [1]: 13.8 nM
apparent Kd [2]: 305 nM

ACCUCGUCAGGAUAUCCUAUUAAUUGUUUCAUAUUUACGAUGGAGAAGGGACAUGAGGAUCACCCAUGUUGGUC
apparent Kd [1]: 35.5 nM
apparent Kd [2]: 58 nM

UCUACAUAAAUUCAUCAAUACAGAAAGGAUAUGAGAUACAUGAGGAUCACCCAUGUGCAUGGGAAUUAGAAGGUUCAAUUAACU
apparent Kd [1]: 98.5 nM
apparent Kd [2]: 67.2 nM

GGUCAGGGUGUGAGGAUAUUUACCUAUCACAGUGUGAAGAAGGCACAUGAGGAUCACCCAUGUUAACUGCGGGC
apparent Kd [1]: 51.7 nM
apparent Kd [2]: 76.7 nM

GACAUGAGGAUCACCCAUGUCCGGGCCAAGAGAAGAAAUACCAGAAGGACCGGCAGAAAUGUGCGGUAGGAUAUGGGAUUCGUG
apparent Kd [3]: 36.4 nM
apparent Kd [4]: 9.15 nM

AUUUCGUUAGCAGGAUAUGGACAGGCCUGUCCGUAUUGAGUCAGUAACAUGAGGAUCACCCAUGUCCAGAAGGGCUCGAAGUAU
apparent Kd [1]: 7.83 nM
apparent Kd [2]: 15.3 nM

AUAUAGUCAGGAUAUCGAAAUAUAUAUUAAUAUAUAUAAUACGAGAAGGGACAUGAGGAUCACCCAUGUAGUAA
apparent Kd [1]: 25.7 nM
apparent Kd [2]: 31.1 nM

UAAACGUUCUAGAAGGUGCUUUUGUUAAACAAGCAAGGAUAUAGACAUGAGGAUCACCCAUGUCUUUUAGACAUCGACAUACUU
apparent Kd [1]: 6.9 nM
apparent Kd [2]: 8.03 nM

CUAUAUAAUGCCUCAUGUACAUGAGGAUCACCCAUGUUAACUUAGGAUAUAUUUAUAUUGAUAGAGUAGAAGGAAGUACUAUUU
apparent Kd [1]: 14.2 nM
apparent Kd [2]: 12.9 nM

GGUGCCAUGUAGAAGGCAGAUCUGAUUCAGAUCUGAGGAUAUACAUGAGGAUCACCCAUGUAAGGGCACCGCACGAGAGUGCAA
apparent Kd [1]: 6.56 nM
apparent Kd [2]: 10.2 nM

GUCGUGUGAGGAUAUGCACGAGUGACAGGGAGGCUGUCACAGCAGAAGGUACAUGAGGAUCACCCAUGUGAAAU
apparent Kd [1]: 29.1 nM
apparent Kd [2]: 24.2 nM

AAAUUUAACGAAGGAUAUGGAUACAUGAGGAUCACCCAUGUAUAUUUUGUGAUCUUGUAAAAGUACCAGAAGGUCGUAUACAUA
apparent Kd [1]: 85.7 nM
apparent Kd [2]: 208 nM

GCCAACGCAUGAGGAUAUGCUCCCGUUUCGGGAGCAGAAGGCAUGUCAUAAGACAUGAGGAUCACCCAUGUAGUUAAGAUGGCA
apparent Kd [3]: 474 nM
apparent Kd [4]: 20.1 nM

GUUAAUUAGUGAGGAUAUACAGAGAGUGAAGCUGUAGAAGGCACAUUCCUCAAGACAUGAGGAUCACCCAUGUGAUAAUAAGAU
apparent Kd [1]: 37.4 nM
apparent Kd [2]: 105 nM

CUUUUGUGAGGAUAUUAGUAGUAAAUAAAUAAAAUUACUACUGAGAAGGCACAUGAGGAUCACCCAUGUUUCUC
apparent Kd [1]: 32.4 nM
apparent Kd [2]: 284 nM

AAGUUUAACGAAGGAUAUGGUUACAUGAGGAUCACCCAUGUAAUGGUUGUGAUAUUGAUUAAGUUCCAGAAGGUCGUAUACAUA
apparent Kd [1]: 109 nM
apparent Kd [2]: 301 nM

UCACAGUGUCGUUAUCCGUAGCGAACAUGAGGAUCACCCAUGUAGGAUAUGUUAUUAAACUAAUAACAGAAGGACGUUGGUCUC
apparent Kd [1]: 83.2 nM
apparent Kd [2]: 530 nM

GGGUACAUCGGAGGAUAUCAUGUAAAUACAUGAGGAUCACCCAUGUCGAUGGAGACAUCGGAGAUUGAGAAGGCCCAUGUACCG
apparent Kd [3]: 199 nM
apparent Kd [4]: 10.8 nM

GCGAUAUUGUAAGGAUAUACUCUGUGAUGAAGAGUAGAAGGUACUUACAUGAGGAUCACCCAUGUUUAACGAGAUACUAAUCGC
apparent Kd [3]: 16.6 nM
apparent Kd [4]: 13.1 nM

UCACGGUAUGUAGGAUAUGCAUAGCAUUGCUAUGCAGAAGGACAUGAGGAUCACCCAUGUAUGUAUUCCAUACUAAUCCCGUGC
apparent Kd [1]: 6.01 nM
apparent Kd [2]: 6.03 nM

UUUUACGAAGGAUAUACAUUUUUUUUAUUAUUUUCAUUAUUACAUGAGGAUCACCCAUGUAGAAGGUCGAUUUU
apparent Kd [1]: 24.3 nM
apparent Kd [2]: 23.7 nM

GGACCAUAUCAGGAUAUGACUAGCUUCGGCUAGUCAGAAGGGAUGACAUGAGGAUCACCCAUGUGAUCAGGUCC
apparent Kd [1]: 42.1 nM
apparent Kd [2]: 50.5 nM

ACAUGAGGAUCACCCAUGUAAUGAUGGGUACUAUAUUAUUCGUAGGAUAUCGUUGUUAGUUUGUUCGAGAAGGACGUUUGCCUU
apparent Kd [1]: 1220 nM
apparent Kd [2]: 1200 nM

UUCAGCUCGUCAGGAUAUACGUCACUGCUUCGGCAGUGUGGUAAGAUCACAUGAGGAUCACCCAUGUAGAAGGGACGAGCUGAA
apparent Kd [1]: 12.5 nM
apparent Kd [2]: 254 nM

GCUUUAUAGAUCCAUUUUAACAACAUGAGGAUCACCCAUGUGCAGGAUAUCGUUUGUUUUAUAUUCGAGAAGGGCAAAUUCAUC
apparent Kd [1]: 37.9 nM
apparent Kd [2]: 93.1 nM

GUCAGCUCGUCAGGAUAUACGUCACUGCGUCAGCAGUGUGGUAAGAUCACAUGAGGAUCACCCAUGUAGAAGGGACGAGCUGAU
apparent Kd [1]: 14.1 nM
apparent Kd [2]: 291 nM

CUUUUGUGAGGAUAUCGGUAGUAAUACAAUAGUAUUACUACUGAGAAGGCACAUGAGGAUCACCCAUGUUCCUC
apparent Kd [1]: 49.2 nM
apparent Kd [2]: 305 nM

UGCUGACGAGGAUAUACAUGAGGAUCACCCAUGUUGGUUCAGCGACUUCGGUCGCAAUGUAGAAGGCGUCAGCU
apparent Kd [1]: 410 nM
apparent Kd [2]: 277 nM

UUUUAACAUGAGGAUCACCCAUGUGAGGAUAUCGAAAUUUAUAUUUAUAUUAAUAAAUCGAGAAGGCACAUUUU
apparent Kd [1]: 117 nM
apparent Kd [2]: 117 nM

UUAAUUUGAUGAUAUUAUGAUAUUAGAAGGCUGUACAUGUUGAUACAUGAGGAUCACCCAUGUAUAGAGGAUAUAGACAAUUUU
apparent Kd [1]: 27.8 nM
apparent Kd [2]: 57.3 nM

AGGAUCCUAUCAAGACAAAUGUACAUGAGGAUCACCCAUGUGCAGGAUAUAGCUAGUUACGGUGGUUAGAAGGGCACGCCAAAA
apparent Kd [1]: 8.98 nM
apparent Kd [2]: 13.3 nM

UGUAUGGACAGAGGAUAUGCCGAUAGGAUCUACUAUCGAAGAAUCCUCACAUGAGGAUCACCCAUGUAGAAGGCUGUUCAUACU
apparent Kd [1]: 8.2 nM
apparent Kd [2]: 34.1 nM

GGAUGACAUAGUCAUCCUUAACGAACAUGAGGAUCACCCAUGUAGGAUAUGCUACUCAAAGAGUAGCAGAAGGACAUGUGUCUU
apparent Kd [1]: 27.2 nM
apparent Kd [2]: 157 nM

AGGAAGUGAGGAUAUGCAGCAGCUAGUGGACGCUAGCGCAUGUAGAAGGCACAUGAGGAUCACCCAUGUUUAAA
apparent Kd [1]: 32.1 nM
apparent Kd [2]: 36.2 nM

UUGUUGUAUGUAGGAUAUGCAUGUUAUUAUUAUGCAGAAGGACAUGAGGAUCACCCAUGUGUAUUAUUAUUAUAUAUUAUAUAU
apparent Kd [1]: 20.9 nM
apparent Kd [2]: 23.3 nM

UGGUAACAUGAGGAUCACCCAUGUCAGGAUAUCAGUAAGAAUAGAUUAGAGUAGAAGAUGAGAAGGGACUAUAU
apparent Kd [1]: 31.9 nM
apparent Kd [2]: 29.5 nM

UUUCCCUGUGUGAGGAUAUACUUGUUUGGGUUUUUGUAGAAGGCACAUGAGGAUCACCCAUGUACUCUGUCCUG
apparent Kd [1]: 25.3 nM
apparent Kd [2]: 30.6 nM

CCUCAGUAAGGAUAUCAGCUUAUGGAGGUGGUAAUGAGAGCUGAGAAGGUACAUGAGGAUCACCCAUGUUAGUU
apparent Kd [1]: 57 nM
apparent Kd [2]: 102 nM

GCUGCCGAUGCAGGAUAUCAGCACGUGUAGUGCUGAGAAGGGCACAUGAGGAUCACCCAUGUGAUCAAUUAAUAUCCGUGCAGC
apparent Kd [1]: 5.89 nM
apparent Kd [2]: 7.78 nM

CGUAGGCCUCUCAACAUGAGGAUCACCCAUGUACGUGAAACGUAGGAUAUCACACAACUAAUGUGUGAGAAGGGCGCGCCGGAG
apparent Kd [3]: 126 nM
apparent Kd [4]: 124 nM

UGAACUUCAGAGAAGGUCGAACGGCAACGGUUCGAAGGAUAUCUGGAAACAUGAGGAUCACCCAUGUAACCGGGUGGAUGUCCU
apparent Kd [1]: 58.9 nM
apparent Kd [2]: 291 nM

GGAUGAGCAAUAGGAUAUGCUGGGAUUGAAUGGGUAGAAGGAUUUCUAGUGGGAAAGACAUGAGGAUCACCCAUGUCGCGGACC
apparent Kd [3]: 25.2 nM
apparent Kd [4]: 26.6 nM

AUAAAACAUGAGGAUCACCCAUGUCAGGAUAUACGAUAUUAAAUUUAAUAUAUUUAUAGUAGAAGGGACAAAUA
apparent Kd [1]: 50.4 nM
apparent Kd [2]: 55 nM

GGUCUGACAUAAGGAUAUGCUCAGGAAUACUGAGCAGAAGGUAUGUGAAAACAUGAGGAUCACCCAUGUGAUCAAUACAGACCA
apparent Kd [3]: 18 nM
apparent Kd [4]: 20.9 nM

UCGUAUACACAAGGAUAUCGAUGGCUUGUAGAUCCUACAUGAGGAUCACCCAUGUUUUUAUAUUGUGAGAAGGUGUAGUGUCGU
apparent Kd [3]: 1320 nM
apparent Kd [4]: 1210 nM

UGUUGUAUUACAGGAUAUCUAGGAUUUUUAUUUAGAGAAGGGUAUUCACAUGAGGAUCACCCAUGUAUAUACGAGGAAGUUGUG
apparent Kd [3]: 40.2 nM
apparent Kd [4]: 41.3 nM

AGUGCGUAUGUGAGGAUAUGCUGGUCCUUGGCUCGGCAGAAGGCACAUGAGGAUCACCCAUGUGGUGUCGUACU
apparent Kd [1]: 239 nM
apparent Kd [2]: 47.1 nM
